A word on the MIC: it is the lowest concentration found to suppress growth.

What all share (assay type): functional
Test [1] relates to Mycobacterium tuberculosis. In words: Antimycobacterial activity against mixture of fluoroquinolone-resistant and sensitive Mycobacterium tuberculosis Beijing genotype isolates carrying heteropeaks upon sequencing at mutation site and harboring gyrA D94N mutant gene. The gist of the method: (§1)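 Ofloxacin MIC was determined on isolates from the first 65 FQ-resistant clinical isolates, screened by the WHO 1% proportion method on Lowenstein-Jensen medium with ofloxacin at 2 μg/ml. Beijing genotype was assigned by spoligotyping.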

Test [2] deals with Mycobacterium tuberculosis. In words: Antimycobacterial activity against mixture of fluoroquinolone-resistant and sensitive Mycobacterium tuberculosis Beijing genotype isolates carrying heteropeaks upon sequencing at mutation site and harboring gyrA D94A mutant gene. Summed up: as §1
The subject of test [3] is Mycobacterium tuberculosis. In words: Antimycobacterial activity against mixture of fluoroquinolone-resistant and sensitive Mycobacterium tuberculosis Beijing genotype isolates carrying heteropeaks upon sequencing at mutation site and harboring gyrA D94Y mutant gene. The gist of the method:
as §1

The test system of test [4] is Mycobacterium tuberculosis. In words: Antimycobacterial activity against fluoroquinolone-resistant Mycobacterium tuberculosis Beijing genotype isolates without carrying multiple mutation and harboring gyrB D500N mutant gene. The gist of the method:
(§2)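 Ofloxacin MIC was determined on the first 65 FQ-resistant clinical isolates, and 64 regrew on subculture. Resistance was defined by the WHO 1% proportion method on Lowenstein-Jensen medium with ofloxacin at 2 μg/ml. Mutations were assigned by gyrA/gyrB sequencing and Beijing genotype by spoligotyping. The value is the median MIC per mutation, excluding isolates with multiple mutations or sequencing heteropeaks.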

The subject of test [5] is Mycobacterium tuberculosis. In words: Antimycobacterial activity against fluoroquinolone-resistant Mycobacterium tuberculosis Beijing genotype isolates without carrying multiple mutation and harboring gyrA D94Y mutant gene. The gist of the method:
as §2

Test [6] concerns Mycobacterium tuberculosis. In words: Antimycobacterial activity against mixture of fluoroquinolone-resistant and sensitive Mycobacterium tuberculosis Beijing genotype isolates carrying heteropeaks upon sequencing at mutation site and harboring gyrA A90V mutant gene. Summed up:
as §1

Test [7] concerns Mycobacterium tuberculosis. The test is described as follows: Antimycobacterial activity against mixture of fluoroquinolone-resistant and sensitive Mycobacterium tuberculosis Beijing genotype isolates carrying heteropeaks upon sequencing at mutation site and harboring gyrB A90V and T539P mutant genes. The gist of the method:
as §1

For test [8], the system named is Mycobacterium tuberculosis. In words: Antimycobacterial activity against mixture of fluoroquinolone-resistant and sensitive Mycobacterium tuberculosis Beijing genotype isolates carrying heteropeaks upon sequencing. Summed up: as §1
Test [9] concerns Mycobacterium tuberculosis. In words: Antimycobacterial activity against fluoroquinolone-resistant Mycobacterium tuberculosis Beijing genotype isolates without carrying mutation. The gist of the method:
as §2

Test [10] deals with Mycobacterium tuberculosis. The test is described as follows: Antimycobacterial activity against fluoroquinolone-resistant Mycobacterium tuberculosis Beijing genotype isolates without carrying multiple mutation and harboring gyrB D540D mutant gene. Summed up:
as §2

The subject of test [11] is Mycobacterium tuberculosis. The test is described as follows: Antimycobacterial activity against mixture of fluoroquinolone-resistant and sensitive Mycobacterium tuberculosis Beijing genotype isolates carrying heteropeaks upon sequencing at mutation site and harboring gyrA G88A mutant gene. The gist of the method: as §1
For test [12], the system named is Mycobacterium tuberculosis. The test is described as follows: Antimycobacterial activity against fluoroquinolone-resistant Mycobacterium tuberculosis Beijing genotype isolates without carrying multiple mutation and harboring gyrA D94G mutant gene. The gist of the method: as §2
Test [13] deals with Mycobacterium tuberculosis. The test is described as follows: Antimycobacterial activity against mixture of fluoroquinolone-resistant and sensitive Mycobacterium tuberculosis Beijing genotype isolates carrying heteropeaks upon sequencing at mutation site and harboring gyrB A90V and D500A mutant genes. The gist of the method: as §1
The test system of test [14] is Mycobacterium tuberculosis. The test is described as follows: Antimycobacterial activity against mixture of fluoroquinolone-resistant and sensitive Mycobacterium tuberculosis Beijing genotype isolates carrying heteropeaks upon sequencing at mutation site and harboring gyrA D94G and D94A mutant genes. Summed up:
as §1

In test [15] the test system is Mycobacterium tuberculosis. The test is described as follows: Antimycobacterial activity against fluoroquinolone-resistant Mycobacterium tuberculosis Beijing genotype isolates without carrying multiple mutation and harboring gyrA D94N mutant gene. Summed up: as §2
In test [16] the test system is Mycobacterium tuberculosis. In words: Antimycobacterial activity against mixture of fluoroquinolone-resistant and sensitive Mycobacterium tuberculosis Beijing genotype isolates carrying heteropeaks upon sequencing at mutation site and harboring gyrA D94G mutant gene. The gist of the method: as §1
Test [17] deals with Mycobacterium tuberculosis. The test is described as follows: Antimycobacterial activity against mixture of fluoroquinolone-resistant and sensitive Mycobacterium tuberculosis Beijing genotype isolates carrying heteropeaks upon sequencing at mutation site and harboring gyrA A90V and D94A mutant genes. The gist of the method:
as §1

Test [18] concerns Mycobacterium tuberculosis. In words: Antimycobacterial activity against fluoroquinolone-resistant Mycobacterium tuberculosis Beijing genotype isolates without carrying multiple mutation and harboring gyrA D94A mutant gene. The gist of the method:
as §2

Test [19] relates to Mycobacterium tuberculosis. In words: Antimycobacterial activity against fluoroquinolone-resistant Mycobacterium tuberculosis Beijing genotype isolates without carrying multiple mutation and harboring gyrB A90V and T539P mutant genes.
The subject of test [20] is Mycobacterium tuberculosis. The test is described as follows: Antimycobacterial activity against fluoroquinolone-resistant Mycobacterium tuberculosis Beijing genotype isolates without carrying multiple mutation and harboring gyrA A90V mutant gene. The gist of the method: as §2
Test [21] concerns Mycobacterium tuberculosis. In words: Antimycobacterial activity against mixture of fluoroquinolone-resistant and sensitive Mycobacterium tuberculosis Beijing genotype isolates carrying heteropeaks upon sequencing at mutation site and harboring gyrB D500N mutant gene. Summed up: as §1
Test [22] concerns Mycobacterium tuberculosis. In words: Antimycobacterial activity against mixture of fluoroquinolone-resistant and sensitive Mycobacterium tuberculosis Beijing genotype isolates carrying heteropeaks upon sequencing at mutation site and harboring gyrB D540D mutant gene. Summed up:
as §1

Test [23] has as its system Mycobacterium tuberculosis. The test is described as follows: Antimycobacterial activity against mixture of fluoroquinolone-resistant and sensitive Mycobacterium tuberculosis Beijing genotype isolates carrying heteropeaks upon sequencing at mutation site and harboring gyrA A90V and D94G mutant genes. Summed up: as §1

In brackets after ≈: the same amount, converted by molar mass.

For `CC1COc2c(N3CCN(C)CC3)c(F)cc3c(=O)c(C(=O)O)cn1c23` (stereo not drawn) [OFLOXACIN], the MIC in [1] was 12 µg/mL (≈ 33.2 µM); in test [2], 8 µg/mL (≈ 22.1 µM); in [3] it was >12 µg/mL; in test [4], >4 µg/mL; in test [5], 12 µg/mL (≈ 33.2 µM); in [6], 8 µg/mL (≈ 22.1 µM). Also, the MIC is >12 µg/mL in [7]; 4 µg/mL (≈ 11.1 µM) in test [8]; 4 µg/mL (≈ 11.1 µM) in [9]; 12 µg/mL (≈ 33.2 µM) in [10]; 12 µg/mL (≈ 33.2 µM) in [11]; 12 µg/mL (≈ 33.2 µM) in [12]. Further, the minimum inhibitory concentration (MIC) in test [13] amounted to 8 µg/mL (≈ 22.1 µM); in test [14], 12 µg/mL (≈ 33.2 µM); in [15], 12 µg/mL (≈ 33.2 µM); in [16], 12 µg/mL (≈ 33.2 µM); in test [17], 8 µg/mL (≈ 22.1 µM); in test [18], 8 µg/mL (≈ 22.1 µM). For the same compound, the MIC in test [19] was >12 µg/mL; in [20] it was 8 µg/mL (≈ 22.1 µM); in test [21], 4 µg/mL (≈ 11.1 µM); in test [22], 12 µg/mL (≈ 33.2 µM); in [23] it was 12 µg/mL (≈ 33.2 µM).

(Values after ChEMBL document CHEMBL1687749, “Beijing genotype of Mycobacterium tuberculosis is significantly associated with high-level fluoroquinolone resistance in Vietnam” (2009).)
